Measured values as given in ChEMBL document CHEMBL4765334, “Chemical profiling of HIV-1 capsid-targeting antiviral PF74” (Eur J Med Chem, 2020).

Experiments:
[1] = Stability of the compound in human plasma assessed as half life incubated for 3 hrs by LC-MS/MS analysis; type: ADME, cell-free
[2] = Metabolic stability at phase 1 in human liver microsomes assessed as half life at 1 uM by LC-MS/MS analysis; type: ADME, Microsome
[3] = Metabolic stability at phase 1 in mouse liver microsomes assessed as half life at 1 uM by LC-MS/MS analysis; type: ADME, Microsome; details: for half-life at 1 µM: liver microsomes; for t1/2: microsomes, 1 µM
TZM = assay: Cytotoxicity against human TZM-GFP cells incubated for 72 hrs by XTT assay; type: cell-based; details: tzm, 72 h
Method in brief: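 TZM-GFP cells seeded at 1 × 10^4 per well and exposed continuously to increasing compound concentrations for 72 h. Viable cell number read by XTT proliferation kit. CC50 fitted as log(inhibitor) vs normalized response, variable slope, per independent assay and averaged. Run in duplicate, at least two independent experiments, reported as mean ± standard deviation.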

[4] = Stability of the compound in mouse plasma assessed as half life incubated for 3 hrs by LC-MS/MS analysis; type: ADME, cell-free
[5] = test system: Human immunodeficiency virus 1; assay: Binding affinity to covalently-crosslinked hexameric HIV1 capsid protein A14C/E45C/W184A/M185A mutant expressed in Escherichia coli BL21(DE3)RIL assessed as change in melting temperature at 20 uM incubated for 30 mins by thermal shift dye based fluorescence analysis
Method in brief: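 Thermal shift: 15 μM CA121 in 50 mM sodium phosphate pH 8.0 with Sypro Orange and compound at 20 μM final or DMSO control. Heated 25 to 95 °C at 0.2 °C/10 s; fluorescence Ex 475–500, Em 520–590 nm. ΔTm = Tm(compound) − T0(DMSO) for CA hexamer melting.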

[6] = test system: Human immunodeficiency virus 1; assay: Antiviral activity against HIV1 NL4-3 infected in human TZM-GFP cells assessed as number of GFP positive cells incubated for 48 hrs by imaging reader; type: functional, organism-based; details: Human immunodeficiency virus 1, NL4-3, TZM
Method in brief: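 TZM-GFP cells seeded 1 × 10^4/well and given increasing compound concentrations 24 h later; infected with HIV-1 NL4-3 (MOI = 1) after a further 24 h. Read-out after 48 h: GFP-positive cell counts (LTR-driven) versus DMSO controls. EC50 fitted as log(inhibitor) vs normalized response, variable slope, per experiment and averaged; mean ± SD, duplicates, at least two independent experiments.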

[7] = test system: Human immunodeficiency virus 1; assay: Antiviral activity against HIV1 NL4-3 infected in human TZM-GFP cells assessed as number of GFP positive cells at 20 uM incubated for 48 hrs by imaging reader; type: functional; details: Human immunodeficiency virus 1, NL4-3, TZM
Method in brief: (§1)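 TZM-GFP cells seeded 1 × 10^4/well; after 24 h medium replaced with compound at the stated single concentration, then 24 h later infected with HIV-1 (MOI = 1). After 48 h, GFP-positive cells counted by imaging and percent inhibition determined versus DMSO controls. Duplicate wells, at least two independent experiments.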

[8] = test system: Human immunodeficiency virus 1; assay: Antiviral activity against HIV1 NL4-3 infected in human TZM-GFP cells assessed as number of GFP positive cells at 2 uM incubated for 48 hrs by imaging reader; type: functional; details: Human immunodeficiency virus 1, NL4-3, TZM; method in brief: as §1

Compound	t1/2 [1]	t1/2 [2]	half-life at 1 µM [3]	CC50 (TZM)	t1/2 [4]	ΔTm [5]	EC50 [6]	t1/2 [3]	inhibition at 20 µM [7]	inhibition at 2 µM [8]
Cc1ccc(N(C)C(=O)[C@H](Cc2ccccc2)NC(=O)Cc2c(C)[nH]c3ccccc23)cc1	> 360 min	0.9 min	0.5 min	72000 nM	> 360 min	9.1 °C	310 nM			
CN(C(=O)[C@H](Cc1ccccc1)NC(=O)Cc1c[nH]c2ccccc12)c1cc(F)cc(F)c1	> 360 min	0.9 min		< 50000 nM	> 360 min	2.3 °C	2500 nM	0.6 min		
CC(C)n1cc(CC(=O)N[C@@H](Cc2ccccc2)C(=O)N(C)c2ccccc2)c2ccccc21	> 360 min	0.9 min	0.5 min	21000 nM	> 360 min	6 °C	330 nM			
CN(C(=O)[C@H](Cc1ccccc1)NC(=O)Cc1c[nH]c2ccccc12)c1ccc(Cl)nc1	> 360 min	2.1 min			> 360 min	4.9 °C	260 nM	0.7 min		
CN(C(=O)[C@H](Cc1ccccc1)NC(=O)Cc1c[nH]c2ccccc12)c1cccc(Cl)c1				< 50000 nM		4.9 °C			99.5%	38%
Cc1c(CC(=O)N[C@@H](Cc2ccccc2)C(=O)N(C)c2ccc(F)cc2)c2ccccc2n1C(C)C	> 360 min	0.6 min	0.5 min	20000 nM	> 360 min	7.5 °C	320 nM			
CN(C(=O)[C@H](Cc1ccccc1)NC(=O)Cc1c[nH]c2ccccc12)c1cccc(C(F)(F)F)c1				< 50000 nM		2.8 °C			96%	16%
Cc1[nH]c2ccccc2c1CC(=O)N[C@@H](Cc1ccccc1)C(=O)N(C)c1ccc(F)cc1	> 360 min	1 min	0.5 min	> 50000 nM	> 360 min	7 °C	670 nM			
CCn1c(C)c(CC(=O)N[C@@H](Cc2ccccc2)C(=O)N(C)c2ccc(F)cc2)c2ccccc21	> 360 min	1 min	0.5 min	19000 nM	> 360 min	10.7 °C	220 nM			
CCn1c(C)c(CC(=O)N[C@@H](Cc2ccccc2)C(=O)N(C)c2ccccc2)c2ccccc21	> 360 min	1 min	0.5 min	21000 nM	> 360 min	10.8 °C	280 nM			
COc1ccc(N(C)C(=O)[C@H](Cc2ccccc2)NC(=O)Cc2c[nH]c3ccccc23)cc1	> 360 min	1.6 min		> 100000 nM	> 360 min	6.2 °C	230 nM	0.6 min		
Cc1cccc(N(C)C(=O)[C@H](Cc2ccccc2)NC(=O)Cc2c[nH]c3ccccc23)c1				> 50000 nM		1.6 °C			98%	37%
Cc1ccc(N(C)C(=O)[C@H](Cc2ccccc2)NC(=O)Cc2c[nH]c3ccccc23)cc1	> 360 min	1.5 min		66000 nM	> 360 min	6.6 °C	280 nM	0.6 min		
CCn1cc(CC(=O)N[C@@H](Cc2ccccc2)C(=O)N(C)c2ccc(F)cc2)c2ccccc21	> 360 min	1.3 min	0.5 min	18000 nM	> 360 min	7.1 °C	270 nM			
CCN(C(=O)[C@H](Cc1ccccc1)NC(=O)Cc1c(C)n(C(C)C)c2ccccc12)c1ccccc1				23000 nM		7 °C			99.7%	39%
CCn1cc(CC(=O)N[C@@H](Cc2ccccc2)C(=O)N(C)c2ccccc2)c2ccccc21	> 360 min	0.9 min	0.5 min	23000 nM	> 360 min	6.7 °C	310 nM			
Cc1[nH]c2ccccc2c1CC(=O)N[C@@H](Cc1ccccc1)C(=O)N(C)c1ccccc1	> 360 min		0.6 min			7.4 °C	610 nM			
CN(C(=O)[C@H](Cc1ccccc1)NC(=O)Cc1c[nH]c2ccccc12)c1ccc(F)cc1	> 360 min	1.3 min	0.5 min	> 100000 nM	> 360 min	3.3 °C	1800 nM			
COc1cccc(N(C)C(=O)[C@H](Cc2ccccc2)NC(=O)Cc2c[nH]c3ccccc23)c1				> 50000 nM		1.3 °C			97%	41%
COc1ccc(N(C)C(=O)[C@H](Cc2ccccc2)NC(=O)Cc2c(C)[nH]c3ccccc23)cc1	> 360 min	1 min		> 100000 nM	> 360 min	8.4 °C	630 nM	0.7 min		
Cc1c(CC(=O)N[C@@H](Cc2ccccc2)C(=O)N(C)c2ccccc2)c2ccccc2n1C(C)C	> 360 min	0.6 min	0.5 min	16000 nM	> 360 min	7.8 °C	280 nM			
CC(C)n1cc(CC(=O)N[C@@H](Cc2ccccc2)C(=O)N(C)c2ccc(F)cc2)c2ccccc21	> 360 min	0.9 min	0.5 min	18000 nM	> 360 min	6.5 °C	370 nM			
CCN(C(=O)[C@H](Cc1ccccc1)NC(=O)Cc1c(C)[nH]c2ccccc12)c1ccccc1	> 360 min	0.9 min	0.5 min	82000 nM	> 360 min	8.5 °C	250 nM			
CCn1cc(CC(=O)N[C@@H](Cc2ccccc2)C(=O)N(C)c2cccc(Cl)c2)c2ccccc21				20000 nM		5.8 °C	2000 nM			
CC(C)n1cc(CC(=O)N[C@@H](Cc2ccccc2)C(=O)N(C)c2cccc(Cl)c2)c2ccccc21				13000 nM		4.5 °C	1300 nM			
